Test results from ChEMBL document CHEMBL3526009, “Breast cancer resistance protein (ABCG2) determines distribution of genistein phase II metabolites: reevaluation of the roles of ABCG2 in the disposition of genistein” (Drug Metab Dispos, 2012).

Legend:
[1] = Stability in potassium phosphate buffer at pH 7.4 up to 4 hrs; format: physicochemical; settings: pH 7.4, 4 h
In short: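 Negative control run under the blood-incubation conditions but in 50 mM potassium phosphate buffer, pH 7.4, instead of blood. Genistein glucuronides (G-7-G plus G-4′-G, with aglycone) or sulfates (G-7-S plus G-4′-S, with aglycone) held at 37°C in a shaking water bath up to 4 h. Sampled at 0, 60, 120 and 240 min and read by UPLC-MS/MS.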

[2] = Biliary excretion in wild-type FVB mouse treated with genistein measured after 2.5 hrs post intestinal perfusion by UPLC-MS/MS analysis; format: ADME, Bile; settings: in vivo, other
In short: (§1)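 Gallbladder bile taken after 2.5 h of simultaneous small intestine/colon perfusion with 10 μM genistein (HBSS pH 7.4, 0.191 ml/min) in FVB or Bcrp1(−/−) mice (n = 4). Bile diluted 20-fold in HBSS, daidzein internal standard in acetonitrile added, dried and reconstituted. Genistein and conjugates quantified by UPLC-MS/MS.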

Blood = test: Stability in Wistar rat blood at 3 uM up to 4 hrs by UPLC-MS/MS analysis; format: ADME, tissue-based
In short: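 Genistein glucuronide mixture (G-7-G plus G-4′-G, 3 μM) with 3.8 μM genistein incubated in fresh rat whole blood, 37°C shaking water bath. Sampled at 0, 60, 120 and 240 min. Reaction stopped with acetonitrile containing daidzein internal standard. Genistein and conjugates quantified by UPLC-MS/MS using multiple reaction monitoring. n = 3.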

[3] = Biliary excretion in BCRP-/- mouse treated with genistein measured after 2.5 hrs post intestinal perfusion by UPLC-MS/MS analysis; format: ADME, Bile; settings: in vivo, other; in short: as §1

- Stability [1]: Stable
- Drug excretion [2]: metabolite_detected
- Stability (Blood): Stable
- Drug excretion [3]: metabolite_detected
Compound: O=C(O)[C@H]1O[C@@H](Oc2cc(O)c3c(=O)c(-c4ccc(O)cc4)coc3c2)[C@H](O)[C@@H](O)[C@@H]1O
